High-throughput results deposited in PubChem by several laboratories.
XBP1 UPR activ – activators of adaptive XBP1 UPR arm, primary screen, cell-based, CHO-XBP1 luciferase reporter, luminescence, uHTS | 330,000 compounds, 0.33% hits | activation, % at 20 µM | IRE1-XBP1 UPR activation; percent of tunicamycin response, DMSO as zero;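 active = versus positive control, 20 µM dose yields 30% or more activation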;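 also: 100% = tunicamycin at 10 µg/mL and 0% = DMSO only wells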
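incubation = overnight seeding at 37 °C, 6 h compound treatment at 37 °C | assay system = CHO-XBP1 cells stably carrying IRE1-XBP1-driven luciferase reporter | input = 1000 cells per well | detection = luciferase luminescence | dosing = single point, 20 µM final compound, 1% DMSO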
Jurkat NFkB inh – inhibitors of induced NF-kB luciferase reporter, primary screen, TCR NF-kB activation inhibitor project, cell-based, luminescence, uHTS; inhibition, % at 4 µM; Jurkat, PMA/ionomycin-induced NF-kB luciferase reporter; 330,000 compounds, 0.53% hits; in the data active = inhibition above about 50%
CHOP UPR activ – activators of apoptotic CHOP UPR arm, primary screen, cell-based, CHO-CHOP luciferase reporter, luminescence, uHTS; AID 449763, 2010; activation, % at 10 µM; UPR activation; percent of tunicamycin response over DMSO baseline; 330,000 compounds, 0.34% hits;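 active = at 10 µM dose, activation of 40% or more, normalized to positive control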;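 also: 100% = tunicamycin at 10 µg/mL and 0% = DMSO alone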
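assay system = CHO CHOP reporter cells | amount = 500 CHO-CHOP cells per well | buffer or medium = F12 with 10% FBS | incubation = 16-18 h cell attachment, then 6 h compound exposure, 37 °C | detection = luminescence read with Steady-Glo | read-out = percent activation relative to tunicamycin control | controls = tunicamycin high control, DMSO low control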
697 NFkB inh – inhibitors of PMA/ionomycin-induced NF-kB reporter, 697 cells, primary screen, B-cell NF-kB inhibitor project, cell-based, luminescence, uHTS; AID 435022, 2010; 330,000 compounds, 0.33% hits; inhibition, % at 4 µM; 697 B-cell NF-kB luciferase reporter, 16 h; in the data active = inhibition above about 35%
CHOP inh – inhibitors of CHOP promoter induction, primary screen, cell-based, unfolded protein response, luciferase reporter; 220,000 compounds, 3.8% hits; CHO-K1 CHOP-promoter luciferase, tunicamycin-induced, 15-18 h; inhibition, % at 10 µM;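 active = compounds that reduced the stress-induced luciferase reporter signal by more than about 70% of percent inhibition, limit read from the data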;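 also: 0% = tunicamycin plus vehicle and 100% = wells without tunicamycin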
Numbers without * were called inactive; . = no result given. This excerpt belongs to a sample that is enriched for hits.

SMILES	XBP1 UPR activ	Jurkat NFkB inh	CHOP UPR activ	697 NFkB inh	CHOP inh
CCC(=O)c1ccc(O)cc1	-6	-1	-1	-8	10
O=C(CSc1nccc(=O)[nH]1)Nc1cc(C(F)(F)F)ccc1N1CCOCC1	4	-16	1	-15	.
O=C(Cc1ccccc1)N/N=C/c1cc(Br)c(Br)o1	3	-9	2	-3	76*
Cn1cccc1C(=O)NC(=O)COC(=O)CC12CC3CC(CC(C3)C1)C2	-1	-2	-3	4	80*
COc1ccc(-c2cnnc(N/N=C/c3ccc(O)c(O)c3)n2)cc1	-1	12	0	12	37
CSc1nnc(CCNS(=O)(=O)c2ccc(Br)cc2)n1C	-1	-3	2	-1	.
Cc1cc(C)cc(NC(=O)C(OC(=O)c2cc[n+]([O-])cc2)c2ccccc2)c1 (stereo not given)	-2	2	0	8	.
S=c1nc(-c2ccco2)[nH][nH]1	0	6	-2	27	74*
O=C(c1cc(COc2ccc3c(c2)CCCC3)on1)N1CCCC1	-2	-78	5	-127	.
CN1CCC(N(C)C(=S)NC(=O)c2cc(-c3cccc(Br)c3)nc3ccccc23)CC1	4	4	-1	6	-32
Cc1cccc(CN2C(=O)N/C(=C/c3ccc(C)s3)C2=O)c1	3	13	0	-27	90*
CCN(CC)c1ccc(NC(=O)CCS(=O)(=O)c2ccc(Br)cc2)c(C)c1	-6	6	1	-2	.
CCN1CC(c2ccccc2)C(c2ccc(Cl)cc2)=N1 (stereo not given)	-1	-22	0	-8	79*
O=C(/C=C/Nc1ccccc1Br)c1ccccn1	-14	42	-11	-28	88*
COc1cccc(/C=N/NC(N)=S)c1OCc1cccc(Cl)c1	1	3	0	14	35
CC(=O)Nc1ccc(S(=O)(=O)N(C)CC(=O)OC(C)C(=O)NC2CCCCC2)cc1 (stereo not given)	0	2	2	3	.
O=C(Nc1ccc(Cl)cc1)Nc1ccc(N2CCOCC2)cc1	6	-72	3	-87	24
Fc1ccc(F)c(C2=NNC(=Nc3ccccc3F)SC2)c1	1	-131	4	-151	15
O=C(CCl)Nc1ccc(S(=O)(=O)NC2=NCCCCC2)cc1	8	15	6	24	.
COc1ccc(-c2ccc3oc(-c4ccsc4)cc(=O)c3c2)cc1F	3	-12	2	2	.
Clc1cc(Cl)cc(C2=NC(Cc3ccccc3)CO2)c1 (stereo not given)	1	-3	2	10	.
CCOC(=O)/C=c1\s/c(=C\c2ccc3c(c2)OCCO3)c(=O)n1CC(=O)NCC1CCCO1 (stereo not given)	1	-10	0	-14	86*
COC(=O)c1ccc(NC(=S)N2CCN(Cc3cccc(C)c3)CC2)cc1	1	-6	-2	-1	89*
COc1ccc(N(C(=O)CCl)C(C(=O)NCCc2ccccc2)c2cccs2)cc1 (stereo not given)	.	.	.	.	93*
CCN1CCN(C(c2cccs2)C(C)NS(=O)(=O)c2ccc(F)cc2)CC1 (stereo not given)	-4	-11	0	-7	73*
SMILES	XBP1 UPR activ	Jurkat NFkB inh	CHOP UPR activ	697 NFkB inh	CHOP inh
Cc1ccc(NC(=O)Nn2cnnc2)cc1Cl	-1	-12	4	2	.
Cc1cccc(C)c1OCC(=O)NNC(=S)NC(=O)C1CC1	-2	6	0	1	.
CCOC(=O)c1cc(CC)sc1NC(=O)c1cc(OC)c(OC)c(OC)c1	2	4	-1	14	90*
CCCCCCOC(=O)C(C#N)c1nc2ccccc2nc1N1CCOCC1 (stereo not given)	-1	8	-1	-17	94*
CCOc1cc(S(=O)(=O)NC2CCCCCC2)ccc1F	-2	12	-1	-19	76*
Clc1cccc(Cl)c1Cn1cnc2c(N3CCCCCC3)ncnc21	11	-8	1	-247	76*
C/C(=N\NC(=O)c1c[nH]c2ccccc12)c1ccc2c(c1)OCO2	4	-14	0	-8	0
O=C(COc1cc(Cl)c(Cl)cc1Cl)Nc1cccc(O)c1	-3	-93	3	16	79*
O=C1N(Cc2ccccc2F)c2ccccc2C12OCCCO2	1	1	2	11	-6
Cc1cccc(NC(=O)Cn2cnc3c(oc4ccccc43)c2=O)c1C	-1	1	2	12	21
O=C(Nc1cccc(-c2cnc3ccccc3n2)c1)c1ccccc1	2	0	4	-49	1
O=S(=O)(NC1=NCCCCC1)c1cc(F)ccc1F	-3	-9	-1	1	.
Oc1ccc(/C=N/Nc2ccnc3cc(Cl)ccc23)c(O)c1O	-1	11	9	5	.
CCCN1C(=O)CC(c2ccco2)Sc2ccccc21 (stereo not given)	0	-3	2	7	10
Cc1cccc(NC(=S)Nc2ccc(N3CCOCC3)cc2)c1C	1	-10	5	19	-8
NS(=O)(=O)c1ccc(NCc2cc(Cl)ccc2OCc2ccccc2F)cc1	1	20	2	14	70*
CNC(=O)[C@@H]1CCC(=O)N1	-4	0	1	2	.
Cc1ccc(C(=O)NNc2ncnc3c2cnn3C)cc1	-1	5	4	-6	5
O=C(Nc1ccc([N+](=O)[O-])cc1)Nc1ccc(N2CCOCC2)c2nonc12	10	-9	-2	10	76*
CCn1nc(C)cc1C(=O)Sc1ccc(Cl)cc1Cl	-2	-27	2	-15	-75
Cc1ccc(CNC(=O)CS(=O)(=O)Cc2nc(-c3ccc(C)cc3)oc2C)cc1	-2	2	2	-26	.
Clc1ccc(N=c2ssnc2Cl)nc1	13	13	7	11	103*
COc1ccc(CCC(C)Nc2cccc(C)c2)cc1 (stereo not given)	-2	-5	2	4	82*
O=C(Oc1ccc2ccc(O)cc2c1)c1ccccc1Cl	-1	-67	9	-21	.
Cc1ccccc1CS(=O)(=O)Cc1ccc(C(=O)NCCCN2CCCC2=O)o1	1	7	1	-6	73*
